# Results from different studies.
# Compare with care: the assays were run in different laboratories.
# Target: Death-associated protein kinase 3 (DAPK3, Homo sapiens, UniProt O43293)
Structure (SMILES),effect on,technique,concentration,remaining binding [%]
CC(=O)Nc1c(C(C)=O)c(=O)n(C)c2nc(-c3ccc(Cl)cc3Cl)c(-c3ccc(Cl)cc3)cc12,cell-free assay,competition with immobilised ligand,1 µM,100
O=C(NCCCN1CCOCC1)c1ccc(Nc2ncc(Cl)c(-c3ccc(Cl)s3)n2)cc1,binding,competition with immobilised ligand,1 µM,17
Nc1c(C(=O)NCc2ccc(C(=O)NCCCC3CCCCC3)cc2)cnn1-c1ccccc1,cell-free assay,competition with immobilised ligand,0.1 µM,100
FC(F)(F)Oc1cccc(-c2cnc3ccc(-c4ccncc4)nn23)c1,cell-free assay,competition with immobilised ligand,5 µM,67
c1cncc(-c2cccc(Nc3nccc(NC4CCCCC4)n3)c2)c1,binding,competition with immobilised ligand,10 µM,85
COc1ccnn2ncc(-c3ccnc(N(C)C)n3)c12,binding,,1 µM,72
O=C(c1ccc(Nc2nccc(-c3cc4ccccc4s3)n2)cc1)N1CCC(N2CCCC2)CC1,binding,competition with immobilised ligand,1 µM,11
CC1CCCN1c1nccc(-c2cnn3ncccc23)n1 (stereo not shown),binding,,1 µM,89
O=C(NCC1CCOCC1)c1n[nH]cc1NC(=O)c1c(F)cccc1F,binding,competition with immobilised ligand,1 µM,94
CS(=O)(=O)c1cc(C2(NC(=O)c3cncc4c3cnn4-c3ccc(F)cc3)CC2)ccn1,cell-free assay,competition with immobilised ligand,1 µM,98
c1cnn2ncc(-c3ccnc(N4CCC45COC5)n3)c2c1,binding,,1 µM,73
CNC(=O)[C@@H]1CC[C@@H](n2c(-c3ccc4cnccc4c3)nc3ccc(C(=O)NCc4cccc(C(N)=O)c4)cc32)C1,binding,competition with immobilised ligand,1 µM,100
C[C@H]1CCN(c2nccc(-c3cnn4ncccc34)n2)C1,binding,,1 µM,79
COc1ncc2cc3ccccc3nc2c1C#N,cell-free assay,competition with immobilised ligand,5 µM,98
CC(C)(O)c1cncc(-c2nc3ccc(F)cc3n2C2CC2)c1,cell-free assay,competition with immobilised ligand,1 µM,100
C[C@@H](c1ccc(-n2cnc3c(N)ncnc32)cc1)N1CCc2nn(C)c(Cc3ccccc3)c2C1=O,binding,competition with immobilised ligand,0.1 µM,87
Cc1cnn2ncc(-c3ccnc(N(C)C)n3)c2c1,binding,,1 µM,84
CNC(=O)Nc1ccc2c(c1)CC[C@@]21OC(=O)N(CC(=O)N(Cc2ccc(F)cc2)[C@@H](C)C(F)(F)F)C1=O,cell-free assay,competition with immobilised ligand,1 µM,86
N[C@H]1CCN(c2nccc(-c3cnn4ncccc34)n2)C1,binding,,1 µM,100
Cc1cnc(Nc2ccc(C(=O)N3CCC(N4CCCC4)CC3)cc2)nc1-c1cc2ccccc2s1,binding,competition with immobilised ligand,1 µM,3.4
CN(CCCC(F)(F)F)c1nccc(-c2cnn3ncccc23)n1,binding,,1 µM,90
CN(C)c1ncnc(-c2ccc3nc(Nc4cc(CN5CCN(C(=O)CC(F)(F)F)CC5)ccn4)[nH]c3c2)c1Cl,cell-free assay,competition with immobilised ligand,1 µM,99
